We go through 97 compounds from ChEMBL document CHEMBL4513216, “Probing the Open Global Health Chemical Diversity Library for Multistage-Active Starting Points for Next-Generation Antimalarials” (ACS Infect Dis, 2020).

Each structure is given as a SMILES string.

A short description of this data set: Toxicity liver stage against HepG2, at 10uM. The format is cell-based. Further details: test concentration 10 uM, cell line HepG2-A16-CD81EGFP. The following applies: human, HepG2-A16-CD81EGFP cells; read-out: INHIBITION
Put shortly: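 Uninfected HepG2-A16-CD81EGFP cells, 3 × 10^3 per well, 1536-well, plated on prespotted compound at 10 μM final, parasite-free screening media added to match infected plates; puromycin 10 μM positive, DMSO 0.5% negative; run in parallel with 48 h PbLuc assay at 37 °C, 5% CO2; viability by CellTiter-Glo luminescence, normalized to controls.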
For `O=C(COCC(F)(F)F)Nc1nncs1`, the cytotoxicity at 10 µM turned out to be 5.79%.

Turning to `Cc1cccc(OC2CCN(C(=O)NCCn3ccnc3)CC2)c1C`, the cytotoxicity at 10 µM was 0.856%.

Take `Cc1ccc(CNC2(Cc3cc(CO)on3)COC2)o1`: the cytotoxicity at 10 µM came to 0.305%.

For `CC(C)NC(=O)N[C@H]1C[C@@H](c2nc(-c3ccncc3)no2)N(C)C1`, the cytotoxicity at 10 µM is -2.8%.

Consider `CCN(CC)C(=O)CSc1nc2nc(C)ccc2o1`, for which the cytotoxicity at 10 µM stood at 5.73%.

Regarding `CC(=O)N1N=C(c2ccco2)OC1C(=O)NCC(C)C` (configuration not stated), the cytotoxicity at 10 µM is -5.31%.

In the case of `O=S1(=O)[C@@H](c2ccccc2)[C@H](CO)CN1c1ccccc1`, the cytotoxicity at 10 µM was -5.41%.

Consider `Cc1nn(-c2ncnc3[nH]cnc23)c2c1C(CC(C)C)CC(=O)N2` (configuration not stated), for which the cytotoxicity at 10 µM worked out at 11.2%.

As to `Cc1cc(C)n(Cc2ccc(-c3noc(C(=O)NC[C@@H](C)O)n3)cc2)n1`, the cytotoxicity at 10 µM was -9.62%.

On to `Cc1nn(-c2ncnc3[nH]cnc23)c2c1C(C(C)(C)C)CC(=O)N2` (configuration not stated), for which the cytotoxicity at 10 µM is 5.08%.

As to `COCCN1CCC2(CC1)COc1ccccc1S(=O)(=O)N(C)C2`, the cytotoxicity at 10 µM is -1.28%.

Regarding `COc1cc(N2CC[C@@H]3O[C@@H](C(=O)NC(C)C)C[C@@H]32)ncn1`, the cytotoxicity at 10 µM amounted to 7.66%.

In the case of `CN(C)Cc1cn2c(n1)CN(C1CCOC1)CC2` (configuration not stated), the cytotoxicity at 10 µM stood at 6.43%.

Consider `O=c1ccc(-c2cccs2)nn1CN1CCN(C2CCS(=O)(=O)C2)CC1` (configuration not stated), for which the cytotoxicity at 10 µM came out at 9.99%.

`CN(C)CC1CSCCCN1C(=O)c1ccc(=O)[nH]c1` (configuration not stated): the cytotoxicity at 10 µM was found to be 2.76%.

With `CC(C)N1CCn2c(nc3cc(C(N)=O)ccc32)C1`, the cytotoxicity at 10 µM was -11.3%.

`Cc1noc([C@@]23CCO[C@@H]2CCN(C(=O)c2sccc2C)C3)n1`: the cytotoxicity at 10 µM is -8.23%.

For the compound `O=c1cc(Cn2ccnc2)nc2n1CCCN(Cc1ccsc1)C2`, the cytotoxicity at 10 µM was -0.808%.

In the case of `CCCNC(=O)c1nn(CC)cc1NC(=O)c1c(C)nn(C)c1C`, the cytotoxicity at 10 µM is -7.95%.

`Cc1nc(C)c(C(=O)N2CCc3nnc(C4CCCCN4C)n3CC2)o1` (configuration not stated): the cytotoxicity at 10 µM was found to be 1.9%.

As for `Cc1cccn2c(NC(C)(C)C)c(C3CCN(C(=O)C4CC4)CC3)nc12`, the cytotoxicity at 10 µM turned out to be 3.53%.

For `CC(=O)NCc1cncc(C2CCCN2C2CCOCC2)n1` (configuration not stated), the cytotoxicity at 10 µM came to 2.15%.

Take `O=C(c1cncs1)N1CCOC(c2cc(CCO)[nH]n2)C1` (configuration not stated): the cytotoxicity at 10 µM was -0.49%.

In the case of `Cc1ncc(CN2CCC(O)(c3ccccc3F)CC2)cn1`, the cytotoxicity at 10 µM stood at 0.46%.

Regarding `Cc1cc(N2CCC(c3n[nH]c4nccnc34)C2)ncn1` (configuration not stated), the cytotoxicity at 10 µM was -22.7%.

Regarding `NC(=O)CN1CCOCC(Cc2ccccc2)C1` (configuration not stated), the cytotoxicity at 10 µM is 0.579%.

For `Clc1ccc(C(CNCc2cccnc2)n2cccn2)cc1` (configuration not stated), the cytotoxicity at 10 µM is -5.07%.

As for `O=C(NCCc1nncn1C1CC1)C1SCCc2ccccc21` (configuration not stated), the cytotoxicity at 10 µM worked out at 2.48%.

On to `CCc1noc(CN(C)C2CCN(c3sccc3C#N)C2=O)n1` (configuration not stated), for which the cytotoxicity at 10 µM was 7.73%.

As to `Cn1cc(CCC(=O)NC(c2ccc(F)cc2)C(F)(F)F)cn1` (configuration not stated), the cytotoxicity at 10 µM stood at 1.68%.

For `Cc1cc(CNC(=O)Nc2ccc(C(=O)NC3CC3)cc2)no1`, the cytotoxicity at 10 µM is -0.396%.

Regarding `CCOC(=O)c1ccc(CNC(=O)c2ccon2)o1`, the cytotoxicity at 10 µM was determined as 8.64%.

Take `O=C(Nc1ccc2c(ccn2CCN2CCOCC2)c1)c1ccccn1`: the cytotoxicity at 10 µM is 0.425%.

As for `O=C(Nc1ccccn1)c1nc(N2CCCC2)ncc1Cl`, the cytotoxicity at 10 µM is -8.77%.

Consider `COc1ccc(NC(=O)Cc2c(C)nc3c(c2C)c(=O)[nH]n3C)cn1`, for which the cytotoxicity at 10 µM was 7.32%.

Turning to `Cc1cc(S(=O)(=O)Nc2cccc(I)c2)sc1C(=O)O`, the cytotoxicity at 10 µM is 3.76%.

In the case of `CC(=O)c1cccc(NS(=O)(=O)c2cc(C)c(C(=O)O)s2)c1`, the cytotoxicity at 10 µM stood at 0.178%.

Take `Cn1cc(Br)c(=O)c(NS(=O)(=O)c2ccc(Cl)cc2)c1`: the cytotoxicity at 10 µM is -5.28%.

As for `CCNC(=O)CCCC(=O)N1CCc2cc(Cl)cc(Cl)c2C1`, the cytotoxicity at 10 µM was -15.1%.

`Cc1ccsc1C(=O)Nc1cnn(CC(=O)NC2CCCC2)c1`: the cytotoxicity at 10 µM was -1.65%.

As to `Cc1nccn1-c1cc(CNC(=O)CCNC(=O)OC(C)(C)C)ccn1`, the cytotoxicity at 10 µM is -1.7%.

For the compound `COc1ccccc1C1(CNc2ccc(C(=O)N(C)C)cn2)CC1`, the cytotoxicity at 10 µM is -10.5%.

For the compound `CS(=O)(=O)CCCNC(=O)NC1CC(c2cccc(Cl)c2)C1` (configuration not stated), the cytotoxicity at 10 µM was -3.17%.

As for `Cc1ccc(F)c(NCC(C)(C)S(C)(=O)=O)c1`, the cytotoxicity at 10 µM is -7.6%.

As to `CN(CCc1nccs1)C(=O)CC1(O)CCCCC1`, the cytotoxicity at 10 µM was -6.16%.

As to `NC(=O)NC(=O)CCn1ccc(-c2ccsc2)n1`, the cytotoxicity at 10 µM came out at 8.56%.

Turning to `Cc1ccc(-n2nnnc2C2(NCc3ccco3)CCCC2)cc1`, the cytotoxicity at 10 µM was found to be 7.55%.

In the case of `COC(=O)CCC(=O)Nc1ccc(Br)c(C)n1`, the cytotoxicity at 10 µM was found to be 7.07%.

With `CC(C)OCCN(C)CC(c1cccs1)N1CCOCC1` (configuration not stated), the cytotoxicity at 10 µM was -4.34%.

As for `c1cnn(C2CN(c3ncnc4[nH]ccc34)C2)c1`, the cytotoxicity at 10 µM amounted to 1.87%.

Consider `CC(C)c1nc(CNc2ccc(CCO)cc2)cs1`, for which the cytotoxicity at 10 µM was determined as 20.1%.

`Cn1ccnc(Sc2ccccc2)c1=O`: the cytotoxicity at 10 µM is 0.483%.

Regarding `CCN1CCN(c2ccc(F)cc2C(C)NCc2ccncc2)CC1` (configuration not stated), the cytotoxicity at 10 µM was -1.4%.

Consider `CC(C(=O)NCc1ccnc(Oc2ccc(F)cc2)c1)n1cncn1` (configuration not stated), for which the cytotoxicity at 10 µM is -3.63%.

With `COc1ccc(S(=O)(=O)N2C[C@@H]3CN(C)CCO[C@@H]3C2)cc1`, the cytotoxicity at 10 µM came out at 1.82%.

On to `COc1ccc([C@@H]2CN(c3cc(OC)nc(N)n3)C[C@H]2N(C)C)cc1`, for which the cytotoxicity at 10 µM came out at 15%.

Consider `CC(=O)Nc1ccc2nc(CN(C)Cc3noc(C)n3)ccc2c1`, for which the cytotoxicity at 10 µM amounted to 3.47%.

As to `Cc1nc(C)c(C)c(N2CCC3(CCN(C)C3)C2)n1` (configuration not stated), the cytotoxicity at 10 µM is -4.88%.

Turning to `Cc1ccc(Cl)c(CN2CCN(C)C(C(=O)O)C2)c1F` (configuration not stated), the cytotoxicity at 10 µM was -0.0679%.

Regarding `CNC(=O)C(C)(C)N(C)C(=O)c1cc(COc2ccccc2OC)[nH]n1`, the cytotoxicity at 10 µM is -5.12%.

Take `CCc1cc(-c2nccn2-c2ccccc2CN2CCOCC2)on1`: the cytotoxicity at 10 µM was -7.91%.

In the case of `CC(C)c1cc(C(=O)N[C@H]2CN(C3CCOCC3)C[C@@H]2C2CC2)no1`, the cytotoxicity at 10 µM was 6.31%.

`CN(C)CCCNC(=O)C(c1cccc(F)c1)N(C)C` (configuration not stated): the cytotoxicity at 10 µM is -4.58%.

Consider `COC(=O)C1CCCN1C(=O)c1cc(CC(C)C)no1` (configuration not stated), for which the cytotoxicity at 10 µM was 14%.

`O=C1CN(CCCNS(=O)(=O)c2cccc(C(=O)NC3CC3)c2)CCN1`: the cytotoxicity at 10 µM was -3.45%.

As for `O=C(O)CC1COCCN1Cc1ccccc1-c1ccccc1` (configuration not stated), the cytotoxicity at 10 µM was 12.9%.

Regarding `COC(=O)[C@@H]1C[C@H](NC(=O)Cn2c(=O)cc(C)c3ccccc32)CN1C`, the cytotoxicity at 10 µM was -3.44%.

As to `CCc1noc(CN(C)Cc2cc3ccc(Cl)cc3[nH]c2=O)n1`, the cytotoxicity at 10 µM worked out at 4.92%.

Turning to `COc1c(F)cc(-c2cn(CCn3c(C)cc(C)nc3=O)nn2)cc1Cl`, the cytotoxicity at 10 µM is -1.72%.

As for `CN(CCc1ncnn1C1Cc2ccccc2C1)C1CCS(=O)(=O)C1` (configuration not stated), the cytotoxicity at 10 µM was -3.54%.

For the compound `CCN(Cc1nccn1C)C(=O)c1ccc(NCc2cnn(C)c2)nc1`, the cytotoxicity at 10 µM was 0.82%.

As to `Nc1ccc(C(=O)N2CCCC(C(=O)CCc3ccccc3)C2)cn1` (configuration not stated), the cytotoxicity at 10 µM is -7.98%.

With `O=C(CCCN1CCOCC1)N1CCCC(CO)(CC2CC2)C1` (configuration not stated), the cytotoxicity at 10 µM was -1.5%.

For the compound `CCCc1noc(CN2CCN(c3nccs3)CC2)n1`, the cytotoxicity at 10 µM is -3.43%.

`CC(Cn1cccn1)NC(=O)Nc1ccccn1` (configuration not stated): the cytotoxicity at 10 µM amounted to 1.32%.

For `CNc1nc(CNC(=O)Nc2ccc(SC)c(F)c2)cs1`, the cytotoxicity at 10 µM is -5.75%.

In the case of `Cc1cc(CNc2cc(Cl)ccc2C)no1`, the cytotoxicity at 10 µM is -7.01%.

For the compound `CC(=O)NC1CCCN(Cc2ccn(C)c(=O)c2)C1` (configuration not stated), the cytotoxicity at 10 µM turned out to be 2.34%.

`CCN(CC)c1ccc(C(=O)N2CCCC2Cn2cc(C)cn2)cn1` (configuration not stated): the cytotoxicity at 10 µM is -17.2%.

With `CCc1nccn1C1CCCN(C(=O)c2csc(C3CC3)n2)C1` (configuration not stated), the cytotoxicity at 10 µM was -9.39%.

Consider `CN(C)c1ncccc1CNS(=O)(=O)c1ccccc1Cl`, for which the cytotoxicity at 10 µM was -15.3%.

On to `Cc1cnn(CC2CCCCN2C(=O)c2ccc(N(C)C)nc2)c1` (configuration not stated), for which the cytotoxicity at 10 µM is -13.2%.

In the case of `Cc1nn(C)c(C)c1C1CCCN1C(=O)c1ccnc(N(C)C)c1` (configuration not stated), the cytotoxicity at 10 µM is -5.42%.

As for `CCc1nc(CN2CCCN(C(=O)c3cncnc3C)CC2)cs1`, the cytotoxicity at 10 µM is -7.95%.

Consider `CCOCCCn1c(NC(=O)c2cnn(C)c2)nc2ccccc21`, for which the cytotoxicity at 10 µM is -12.1%.

Take `Cc1ccc(S(=O)(=O)NC(=O)c2cccc(OCC(N)=O)c2)s1`: the cytotoxicity at 10 µM was -9.55%.

Consider `CN(C)S(=O)(=O)N1C[C@@H](Oc2ccccn2)[C@H]2OCCC[C@H]21`, for which the cytotoxicity at 10 µM is 1.16%.

On to `O=C1CC(c2ccncc2)C2(CCN(CC3CC3)CC2)N1` (configuration not stated), for which the cytotoxicity at 10 µM was 11.3%.

`Cc1ccc(CN2CCc3ncnc(-c4ccncc4)c3CC2)o1`: the cytotoxicity at 10 µM is -1.19%.

Take `c1coc(CN2CCCn3c(CN4CCOCC4)nnc3C2)c1`: the cytotoxicity at 10 µM was determined as 4.86%.

Turning to `CC1c2ncc(CNC(=O)C3CC3)n2CCN1Cc1nccs1` (configuration not stated), the cytotoxicity at 10 µM is -5.43%.

For the compound `Cc1ccsc1CN1C[C@@H]2COC[C@]2(COCC(=O)N(C)C)C1`, the cytotoxicity at 10 µM was -4.55%.

Regarding `CNC(=O)C1(CCCc2ccncc2)CCCCN1` (configuration not stated), the cytotoxicity at 10 µM is -37.5%.

Turning to `CN(C)C[C@H]1OC[C@@H]2CCN(C(=O)c3ccco3)C[C@@H]21`, the cytotoxicity at 10 µM was found to be 4.84%.

For `Cc1ccnc(N2C[C@H]3CC[C@@H](C2)N(CC2CCC2)C3=O)n1`, the cytotoxicity at 10 µM worked out at 11.4%.

For `CN1CC2(CCC(C(=O)O)CC2)Oc2ccccc2C1=O` (configuration not stated), the cytotoxicity at 10 µM was 2%.

With `CCCSCC(=O)N1C[C@@H]2CC[C@H]1CN(c1ncccn1)C2`, the cytotoxicity at 10 µM is 4.42%.
